Diaphorase inh: diaphorase inhibitors and chemical oxidizers, primary screen, counter-screen for diaphorase-coupled primary assays, biochemical, uHTS, resorufin fluorescence; diaphorase resazurin-to-resorufin fluorescence, NADH, 16 min; bacterial (C. kluyveri) enzyme, not human; inhibition, % at 20 µM; hit rate 0.69% among 190,000;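 active means primary screen inhibition at 20 µM above a set limit, cut at about 50% in these data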;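 further: plate controls were DMSO with full reaction for no effect and wells lacking NADH for full effect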
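Test system: Clostridium kluyveri diaphorase enzyme / Quantity: diaphorase at 0.14 U/mL in enzyme working solution / Incubation: 16-min room-temperature incubation before reading / Benchmarks: NADH-free wells as positive control, DMSO-only neutral wells / Signal: resorufin fluorescence 544/590 nm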
HKDC1 inh: HKDC1 hexokinase inhibitors, primary screen, biochemical, fluorescence, uHTS | Q2TB90 | hit rate 0.16% among 340,000 | recombinant HKDC1, G6PDH/diaphorase resazurin coupled fluorescence | inhibition, % at 20 µM;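 active means inhibition above about 35% when tested at 20 µM, limit read from the data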;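 further: plate controls were DMSO wells with enzyme for no effect and DMSO wells lacking enzyme for full effect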
Target sequence (Q2TB90 whole entry, looked up): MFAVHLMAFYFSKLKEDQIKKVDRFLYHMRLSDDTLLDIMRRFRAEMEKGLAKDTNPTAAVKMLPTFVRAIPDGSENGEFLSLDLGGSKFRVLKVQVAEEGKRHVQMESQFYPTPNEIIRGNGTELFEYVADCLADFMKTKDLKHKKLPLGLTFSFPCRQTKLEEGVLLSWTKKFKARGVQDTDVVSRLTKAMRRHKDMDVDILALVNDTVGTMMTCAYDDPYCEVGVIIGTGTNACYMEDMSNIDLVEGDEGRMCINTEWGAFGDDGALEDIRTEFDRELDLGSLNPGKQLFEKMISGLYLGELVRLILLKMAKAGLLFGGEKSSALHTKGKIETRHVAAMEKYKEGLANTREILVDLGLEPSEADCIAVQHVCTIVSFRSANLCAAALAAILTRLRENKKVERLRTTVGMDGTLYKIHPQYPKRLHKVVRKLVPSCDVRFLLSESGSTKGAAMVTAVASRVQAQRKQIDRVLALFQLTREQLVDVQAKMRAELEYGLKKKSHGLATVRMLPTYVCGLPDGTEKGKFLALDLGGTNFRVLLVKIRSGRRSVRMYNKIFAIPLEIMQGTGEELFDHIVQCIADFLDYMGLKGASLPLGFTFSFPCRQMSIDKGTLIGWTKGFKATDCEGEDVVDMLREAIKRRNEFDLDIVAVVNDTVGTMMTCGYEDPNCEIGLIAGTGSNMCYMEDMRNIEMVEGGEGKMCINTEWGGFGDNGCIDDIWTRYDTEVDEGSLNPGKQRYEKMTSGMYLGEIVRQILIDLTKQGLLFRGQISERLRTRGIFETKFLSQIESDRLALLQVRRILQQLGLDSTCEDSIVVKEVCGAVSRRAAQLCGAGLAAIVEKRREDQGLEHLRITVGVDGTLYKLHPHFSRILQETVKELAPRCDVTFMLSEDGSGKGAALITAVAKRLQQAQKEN
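Test system: recombinant HKDC1 (HK5) hexokinase enzyme, produced in-house / Doses: 20 µM test compound, 1% DMSO / Timing: 90 min, room temperature / Detection: G6PDH/diaphorase-coupled fluorescence, 1 mM NADP, 100 µM resazurin, 525/613 nm / Control set: DMSO wells with and without enzyme mix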
G6PDH CS: L. mesenteroides G6PDH inhibitors, counter-screen for G6PDH-coupled screening assays, biochemical, Leuconostoc mesenteroides enzyme. glucose-6-phosphate dehydrogenase [Leuconostoc mesenteroides]. Purified L. mesenteroides G6PDH, diaphorase/resazurin coupled fluorescence, 45 min. inhibition, % at 5 µM. hit rate 0.12% among 200,000; in the data active means inhibition above about 50%
Diaph act CS: compounds boosting diaphorase resazurin reduction – biochemical, uHTS, resorufin fluorescence, counter-screen for diaphorase-coupled primary assays, primary screen | Diaphorase/resazurin coupled assay, 16 min; hits give high values; 1 = vehicle wells, 0 = NADH-free wells | hit rate 0.005% among 190,000 | activation factor at 20 µM | AID 1229, 2008;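 active means diaphorase activity raised at least twofold by the compound at 20 µM; inactive means activation factor below 2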
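Material: Clostridium kluyveri diaphorase, purified enzyme; Quantity: enzyme 0.07 U/mL final; Medium: HEPES pH 7.4 buffer with MgCl2 and Tween 20; Dosing: single compound dose of 20 µM, 1% DMSO final; Schedule: 16 min reaction at room temperature; Measured by: red resorufin fluorescence at 544/590 nm excitation/emission.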
PfGluPho inh: PfG6PD enzyme inhibitors, primary screen, biochemical, fluorescence intensity, uHTS; PfGluPho enzyme, NADPH resazurin-diaphorase fluorescence; hit rate 0.78% among 350,000; glucose-6-phosphate dehydrogenase-6-phosphogluconolactonase (Plasmodium falciparum 3D7); inhibition, % at 20 µM;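 active means inhibition reaching at least a set limit at 20 µM in the primary screen, cut at about 59% in these data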;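 further: 0% = DMSO wells with substrate and 100% = DMSO wells lacking glucose-6-phosphate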
PfG6PD confirm: PfG6PD inhibitors, hit retest, confirmation, biochemical, fluorescence intensity, single concentration; recombinant PfGluPho, NADPH-diaphorase-resazurin fluorescence; inhibition, % at 20 µM; shares compounds with PfGluPho inh; hit rate 34% among 2,400;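 active means inhibition of at least 50% at 20 µM in any single replicate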;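 further: 0% = DMSO with substrate and 100% = DMSO lacking glucose-6-phosphate substrate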
Diaph ctr 10uM: diaphorase inhibitors and chemical oxidizers, confirmation, counter-screen for P. falciparum G6PD inhibitor project, biochemical, fluorescence intensity, 10 µM NADPH | diaphorase-coupled resazurin reduction, NADPH 10 uM | inhibition, % at 20 µM | shares compounds with PfGluPho inh | AID 504862, 2011 | hit rate 39% among 820;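 active means average inhibition reaching 50% or more with the compound at 20 µM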;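 further: resorufin red fluorescence formed as diaphorase reduces resazurin using NADPH; 0% = DMSO with enzyme and 100% = DMSO without enzyme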
Diaph ctr 30uM: diaphorase inhibitors and chemical oxidizers, confirmation, counter-screen for P. falciparum G6PD inhibitor project, biochemical, fluorescence intensity, 30 µM NADPH; shares compounds with PfGluPho inh; Diaphorase/resazurin coupled assay, resorufin fluorescence; inhibition, % at 20 µM; hit rate 29% among 820; AID 504863, 2011;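 active means inhibition averaging 50% or more, tested at 20 µM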;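 further: 0% = DMSO with enzyme and 100% = DMSO wells lacking diaphorase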
Numbers without * were called inactive; x = no result shown. Only some compounds are listed: those with a hit (about 1.2% of all), similar ones and a draw of the others.

SMILES | Diaphorase inh | HKDC1 inh | G6PDH CS | Diaph act CS | PfGluPho inh | PfG6PD confirm | others
CC(C)(C)Nc1nc(-c2ccc3c(c2)CCN3C(=O)C2CC2)cs1 | x | -12 | x | x | 70* | 17
COc1cc(OC)cc(C(=O)NNC(=S)NC(=O)c2cccnc2)c1 | x | -5 | x | x | -15 | x
Cc1cccc(C)c1NS(=O)(=O)c1cc2c3c(c1)CCN3C(=O)CC2 | x | 1 | x | x | -11 | x
Cc1cc(C)n(Cc2ccc(Cl)cc2Cl)c(=O)c1S(=O)(=O)c1ccccc1 | 18 | 6 | 33 | 0.8 | 71* | 21
Cc1nc2cc(NS(=O)(=O)c3cccc4cccnc34)ccc2s1 | x | -1 | x | x | 61* | 37
CCc1ccn2cc(-c3ccc4c(c3)OCO4)nc2c1 | x | 0 | x | x | 65* | 23
CC(C)CSc1nc(N)nc2c1ncn2C1OC(CO)C(O)C1O (stereo unspecified) | x | 3 | x | x | -25 | x
Cc1nc2ccccn2c1-c1ccnn1S(=O)(=O)c1ccc(F)cc1 | x | -1 | x | x | 77* | 56* | Diaph ctr 10uM=44;Diaph ctr 30uM=59*
NC(=S)n1[nH]c(-c2ccc([N+](=O)[O-])cc2)c(N=Nc2ccc(O)cc2)c1=O | 20 | -4 | 6 | 0.8 | -3 | x
O=C(NC1CCCCCC1)C(=S)N1CCOCC1 | 8 | -13 | -6 | 0.9 | 59* | 24
O=C(Cn1ccc(=O)[nH]c1=O)NCCO | 13 | 2 | -24 | 0.9 | -11 | x
CCOC(=O)COn1c(-c2cccc(Cl)c2)nc2ccc([N+](=O)[O-])cc21 | 19 | -1 | 2 | 0.8 | 110* | -16
O=S(=O)(c1ccc(Br)cc1)N1CCC2(CC1)OCCO2 | x | -5 | x | x | -4 | x
CC(C)(C)n1nc2c(c1NC(=O)Cc1ccccc1)CS(=O)(=O)C2 | 1 | -4 | 4 | 1 | 3 | x
Cc1nc2ccccc2c(=O)n1NC(=O)c1ccc([N+](=O)[O-])cc1 | -1 | -9 | 3 | 1 | -6 | x
Cc1cccc(C)c1NC(=O)CSc1nnc(-c2ccco2)c(-c2ccco2)n1 | 48 | 22 | 24 | 0.5 | 63* | 18
O=C(N/N=C/c1cccc(Oc2ccccc2)c1)c1ccccc1Br | 27 | 19 | 0 | 0.7 | 89* | 32
O=[N+]([O-])c1ccc2nc(-c3ccccc3)[nH]c2c1 | 9 | 7 | -13 | 0.9 | 68* | 21
CCCCCn1c(NC(=O)c2ccco2)c(S(=O)(=O)c2ccc(C)cc2)c2nc3ccccc3nc21 | 48 | 5 | 14 | 0.5 | 17 | x
O=C(COc1ccc(Nc2ccccc2)cc1)OCC(=O)N1CCCCC1 | x | 3 | x | x | 21 | x
COc1ccc(C2=NOC(C(=O)Nc3cccnc3Cl)C2)cc1 (stereo unspecified) | -16 | -1 | 12 | 1.2 | -9 | x
COC(=O)C(Cc1ccccc1)NC(=O)CCNC(=O)c1ccco1 (stereo unspecified) | x | -1 | x | x | -10 | x
O=C1C(=Cc2cccs2)C(=O)c2ccccc21 | -4 | -2 | 1 | 1 | -13 | x
COCCCN1C(=O)C(O)=C(C(=O)c2ccco2)C1c1ccccc1 (stereo unspecified) | 12 | -5 | 2 | 0.9 | 4 | x
O=C(CSc1cccs1)Nc1cccc2ccccc12 | 18 | -3 | 5 | 0.8 | 3 | x
SMILES | Diaphorase inh | HKDC1 inh | G6PDH CS | Diaph act CS | PfGluPho inh | PfG6PD confirm | others
COc1ccc(NC(=O)n2ncc3c(C)cccc32)cc1 | x | 2 | x | x | 69* | 20
Cc1cc(=O)c2c(o1)C(=O)c1occc1C2=O | x | 23 | x | x | 86* | 53* | Diaph ctr 10uM=65*;Diaph ctr 30uM=62*
O=[N+]([O-])c1ccc(Cl)c(S(=O)(=O)Nc2cccc(S(=O)(=O)NC3=NCCC3)c2)c1 | x | 13 | x | x | 67* | 42
CCN(CC)S(=O)(=O)c1cccc(C(=O)NC(Cc2c[nH]c3ccccc23)c2nnc3n2CCC3)c1 (stereo unspecified) | 7 | -13 | -2 | 0.9 | -1 | x
CCCN(CCC)S(=O)(=O)c1ccc(Cl)c(OC)c1 | -4 | -8 | 5 | 1 | 19 | x
COc1ccccc1N(C(C)=O)C1=C(Cl)C(=O)c2ccccc2C1=O | x | x | x | x | 123* | 115* | Diaph ctr 10uM=92*;Diaph ctr 30uM=92*
O=C(O)c1cc(-c2ccc(-c3ccc(F)cc3)o2)nc2ccccc12 | x | 4 | x | x | 93* | 35
Oc1ccc(/C=N/NC(=S)Nc2cccnc2)c(O)c1O | x | 10 | x | x | 80* | 67* | Diaph ctr 10uM=55*;Diaph ctr 30uM=80*
COC(=O)/C(=N/Nc1ccc(C)cc1)N1CCCc2ccccc21 | 18 | 21 | 8 | 0.8 | 76* | 29
CNC(=S)NNC(=O)c1sccc1OCc1ccc(Cl)cc1Cl | 6 | -8 | 0 | 0.9 | -2 | x
Cc1ccccc1-c1ccc(C(=O)Nc2cccc(F)c2)o1 | 18 | 2 | 3 | 0.8 | 69* | -3
Cc1onc(-c2ccccc2)c1C(=O)N/N=C/c1ccccc1OC(C)C | x | 6 | x | x | 117* | 85* | Diaph ctr 10uM=76*;Diaph ctr 30uM=50*
Cn1c(=O)n(C)c2cc(S(=O)(=O)Nc3cc(Cl)ccc3O)ccc21 | 25 | 11 | 13 | 0.8 | 5 | x
CC(C)CN(CCNC(=O)CN1C(=O)COc2ccc(S(=O)(=O)N3CCC(C)CC3)cc21)CC(C)C | x | 2 | x | x | -3 | x

From PubChem BioAssay
